Data from ChEMBL document CHEMBL1146494, “Anthrone and oxanthrone C-glycosides from Picramnia latifolia collected in Peru” (J Nat Prod, 2004).
In brackets after ≈: the same amount, converted by molar mass.

Experiments:
[1] = system: Lu1; test: Cytotoxicity against human Lu1 cells; type: functional; conditions: read-out: ED50 (the source's name)
[2] = system: LNCaP; test: Cytotoxicity against human LNCAP cells; type: functional; conditions: read-out: ED50 (the source's name)
[3] = system: MCF7; test: Cytotoxicity against human MCF7 cells; type: functional; conditions: read-out: ED50 (the source's name)
[4] = Cytotoxicity against HUVEC; type: cell-based; conditions: human, HUVEC cells; read-out: ED50 (the source's name)
[5] = system: Mus musculus; test: Toxicity in human Lu1 cells xenografted mouse at 6.25 to 50 mg/kg, ip after 4 days; type: organism-based; design: dose 6.25-50 mg/kg, route intraperitoneal; conditions: in vivo, 96 h
How it was run: (§1)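 In vivo hollow fiber assay in mice. Fibers containing the cancer cells were implanted at intraperitoneal and subcutaneous sites. The compound was given i.p. at 6.25, 12.5, 25 and 50 mg/kg body weight per injection, once daily for 4 days. Readouts were growth of the fiber-borne cells at each site, plus body weight and overt toxicity over the test period.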

[6] = system: Mus musculus; test: Toxicity in human LNCAP cells xenografted mouse at 6.25 to 50 mg/kg, ip after 4 days; type: organism-based; design: dose 6.25-50 mg/kg, route intraperitoneal; conditions: in vivo, 96 h; how it was run: as §1
[7] = system: Mus musculus; test: Toxicity in human MCF7 cells xenografted mouse at 6.25 to 50 mg/kg, ip after 4 days; type: organism-based; design: dose 6.25-50 mg/kg, route intraperitoneal; conditions: in vivo, 96 h; how it was run: as §1

Row | SMILES | EC50 [1] [µg/mL] | EC50 [2] [µg/mL] | EC50 [3] [µg/mL] | CC50 [4] [µg/mL] | Activity [5] | Activity [6] | Activity [7]
1 | Cc1cc(O)c2c(c1)C(=O)c1ccc(O)c(O)c1C2=O | 3 (≈ 11.1 µM) | 3.6 (≈ 13.3 µM) | 4.7 (≈ 17.4 µM) | 5 (≈ 18.5 µM) | Non-toxic | Non-toxic | Non-toxic
2 | CC[C@H](CC[C@@H](C)[C@H]1CC[C@H]2[C@@H]3CC=C4C[C@@H](O[C@@H]5O[C@H](CO)[C@@H](O)[C@H](O)[C@H]5O)CC[C@]4(C)[C@H]3CC[C@]12C)C(C)C [SITOGLUSIDE] | > 5 | > 5 | > 5 | > 5 |  |  | 
3 | Cc1cc(O)c2c(c1)[C@H](C[C@H]1OC[C@@H](OC(=O)c3ccccc3)[C@@H](O)[C@@H]1O)c1cccc(O)c1C2=O [PICRAMNIOSIDE H] | > 5 | > 5 | > 5 | > 5 |  |  | 
4 | Cc1cc(O)c2c(c1)C(=O)c1cccc(O[C@@H]3O[C@H](CO)[C@@H](O)[C@H](O)[C@H]3O)c1C2=O [PULMATIN] | > 5 | > 5 | > 5 | > 5 |  |  | 
5 | Cc1cc(O)c2c3c(cccc13)-c1cccc(O)c1C2=O | > 5 | > 5 | > 5 | > 5 |  |  | 
6 | Cc1cc(O)c2c(c1)C(=O)c1cccc(O)c1C2=O [CHRYSOPHANOL] | > 5 | > 5 | > 5 | > 5 |  |  | 
7 | CC[C@H](CC[C@@H](C)[C@H]1CC[C@H]2[C@@H]3CC=C4C[C@@H](O)CC[C@]4(C)[C@H]3CC[C@]12C)C(C)C [BETA-SITOSTEROL] | > 5 | > 5 | > 5 | > 5 |  |  | 
8 | COc1cc(O)c2c(c1)C(=O)c1c(O)cc(C)cc1C2=O | > 5 | > 5 | > 5 | > 5 |  |  | 
9 | Cc1cc(O)c2c(c1)[C@@H](C[C@H]1OC[C@@H](OC(=O)c3ccccc3)[C@@H](O)[C@@H]1O)c1cccc(O)c1C2=O [PICRAMNIOSIDE G] | > 5 | > 5 | > 5 | > 5 |  |  | 
10 | Cc1cc(O)c2c(c1)-c1cccc3ccc(O)c(c13)C2=O | > 5 | > 5 | > 5 | > 5 |  |  | 
11 | COc1cc2ccc(=O)oc2cc1O [SCOPOLETIN] | > 5 | > 5 | > 5 | > 5 |  |  | 
12 | Cc1cc(O[C@@H]2O[C@H](CO)[C@@H](O)[C@H](O)[C@H]2O)c2c(c1)C(=O)c1cccc(O)c1C2=O [CHRYSOPHANEIN] | > 5 | > 5 | > 5 | > 5 |  |  | 
13 | O=c1ccc2ccc(O)cc2o1 [UMBELLIFERONE] | > 5 | > 5 | > 5 | > 5 |  |  | 
